Results pooled from the literature.
Protocols differ between the studies behind these lines.
Target: Serine/threonine-protein kinase Sgk3 (SGK3, Homo sapiens, UniProt Q96BR1)
Residues used in one study (Q96BR1 1-496): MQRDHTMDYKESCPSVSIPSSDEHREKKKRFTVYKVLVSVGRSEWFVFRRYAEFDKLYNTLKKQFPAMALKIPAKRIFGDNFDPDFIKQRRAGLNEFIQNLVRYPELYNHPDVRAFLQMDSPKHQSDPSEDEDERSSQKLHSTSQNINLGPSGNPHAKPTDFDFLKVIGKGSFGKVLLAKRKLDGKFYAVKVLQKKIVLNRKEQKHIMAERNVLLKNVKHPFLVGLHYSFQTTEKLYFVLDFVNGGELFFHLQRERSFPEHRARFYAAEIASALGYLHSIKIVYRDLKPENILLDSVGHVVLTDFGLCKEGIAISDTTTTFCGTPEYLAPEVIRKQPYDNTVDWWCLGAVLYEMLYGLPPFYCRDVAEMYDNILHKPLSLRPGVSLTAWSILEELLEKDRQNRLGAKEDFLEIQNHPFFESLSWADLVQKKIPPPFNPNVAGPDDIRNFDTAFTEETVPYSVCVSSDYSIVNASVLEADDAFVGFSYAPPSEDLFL

SMILES | observed | method | concentration | remaining binding
N[C@@H]1CCN(c2nccc(-c3cnn4ncccc34)n2)C1 | binding | – | 1 µM | 100%
CCC(=N\O)/C(C)=C/c1ccc(F)cc1 | cell-free assay | competition with immobilised ligand | 1 µM | 81%
F[C@@H]1CCN(c2nccc(-c3cnn4ncccc34)n2)C1 | binding | – | 1 µM | 89%
Cc1c(NC(=O)c2cc(C(N)=O)nc3cc(F)ccc23)c(C(F)(F)F)nn1Cc1ccc(C(C)(C)C)cc1 | cell-free assay | competition with immobilised ligand | 1 µM | 94%
O=C(c1ccc(Nc2ncc(Cl)c(-c3ccc(Cl)s3)n2)cc1)N1CCC(N2CCCC2)CC1 | binding | competition with immobilised ligand | 1 µM | 4.7%
COc1cnc(Nc2cccc(S(N)(=O)=O)c2)nc1N1CCN(c2ccccc2)C(=O)C1 | binding | competition with immobilised ligand | 1 µM | 100%
c1cncc(-c2cccc(Nc3nccc(NC4CCCCC4)n3)c2)c1 | binding | competition with immobilised ligand | 10 µM | 58%
O=C(Nc1c[nH]nc1C(=O)NC1CCNCC1)c1cc(F)cc(F)c1 | binding | competition with immobilised ligand | 1 µM | 100%
Nc1ncc2c(n1)-c1c([nH]c3ccc(C#CC4CC4)cc13)CCCC2 | binding | competition with immobilised ligand | 1 µM | 100%
Cc1noc([C@H]2C[C@@H](c3ccc(C(F)(F)F)cc3)CN(C(=O)N3CCS(=O)(=O)C3)C2)n1 | cell-free assay | competition with immobilised ligand | 1 µM | 100%
COc1cnc(Nc2cccc(S(N)(=O)=O)c2)nc1N1CCN(c2ccccc2)CC1 | binding | competition with immobilised ligand | 1 µM | 72%
Cc1cnc(Nc2ccc(C(=O)N3CCC(N4CCCC4)CC3)cc2)nc1-c1cc2ccccc2s1 | binding | competition with immobilised ligand | 1 µM | 7.3%
O=C(NCCCC1CCCCC1)c1ccc(CNC(=O)c2cnn(-c3ccccc3)c2C(F)(F)F)cc1 | cell-free assay | competition with immobilised ligand | 0.1 µM | 92%
CC1CCCN1c1nccc(-c2cnn3ncccc23)n1 (stereo not drawn) | binding | – | 1 µM | 86%
O=C(Nc1cnc(Oc2ccc(F)cc2)nc1)N1CCc2ncccc2[C@@H]1c1ccc(F)cc1 | cell-free assay | competition with immobilised ligand | 1 µM | 100%
COc1ccnn2ncc(-c3ccnc(N(C)C)n3)c12 | binding | – | 1 µM | 95%
C=CC(=O)N1CCC(C(=O)NCC(=O)N2CCN(c3nc(-c4cnc(N)nc4C(F)F)nc(N4CCOCC4)n3)CC2)CC1 | binding | competition with immobilised ligand | 1 µM | 100%
CN(c1nccc(-c2cnn3ncccc23)n1)C1CC1 | binding | – | 1 µM | 99%
O=C(c1ccc(Nc2ncc(Cl)c(-c3cc4ccccc4s3)n2)cc1)N1CCC(N2CCCC2)CC1 | binding | competition with immobilised ligand | 1 µM | 5.6%
CS(=O)(=O)c1cc(C2(NC(=O)c3cncc4c3cnn4-c3ccc(F)cc3)CC2)ccn1 | cell-free assay | competition with immobilised ligand | 1 µM | 100%
CN(C)c1nccc(-c2cnc3ncccn23)n1 | binding | – | 1 µM | 79%
